Experimental data taken from ChEMBL document CHEMBL5154825, “Discovery of V-0219: A Small-Molecule Positive Allosteric Modulator of the Glucagon-Like Peptide-1 Receptor toward Oral Treatment for "Diabesity"” (J Med Chem, 2022).
Active and inactive are the calls of the source. No cut-off for these calls is given here.

How the values were obtained:
[1] = Effective permeability of compound in PBS buffer at pH 7.4 at 50 to 100 uM after 5 hrs by PAMPA; assay type: ADME; settings: pH 7.4, 5 h, dose 50-100 µM
[2] = Toxicity in Wistar rat assessed hypolocomotion at 0.5 to 1 mg/kg, ip measured after 30 mins by elevated plus-maze analysis; settings: in vivo, 0.5 h
[3] = biological target: T1, Glucagon-like peptide 1 receptor (Rattus norvegicus, UniProt P32301); assay: Positive allosteric modulator activity at GLP-1R in rat INS1 beta-cells assessed potentiation of GLP-1(7-36)NH2 induced insulin secretion incubated for 30 mins in presence of high glucose condition by ELISA; assay type: cell-based
T1 sequence (P32301 whole entry): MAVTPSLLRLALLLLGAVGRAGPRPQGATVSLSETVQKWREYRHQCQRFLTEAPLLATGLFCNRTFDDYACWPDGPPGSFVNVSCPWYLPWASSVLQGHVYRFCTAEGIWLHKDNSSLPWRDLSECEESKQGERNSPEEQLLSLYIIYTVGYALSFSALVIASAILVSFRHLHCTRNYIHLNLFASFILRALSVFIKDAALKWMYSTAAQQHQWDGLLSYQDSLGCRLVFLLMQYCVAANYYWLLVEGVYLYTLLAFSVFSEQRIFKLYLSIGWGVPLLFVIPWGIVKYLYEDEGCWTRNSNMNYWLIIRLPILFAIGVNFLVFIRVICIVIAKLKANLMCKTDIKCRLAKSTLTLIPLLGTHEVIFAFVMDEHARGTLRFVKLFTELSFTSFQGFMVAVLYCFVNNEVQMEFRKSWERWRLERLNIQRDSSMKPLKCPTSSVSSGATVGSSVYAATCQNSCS

[4] = Toxicity in Wistar rat assessed anxiety like behavior at 0.5 to 1 mg/kg, ip measured after 30 mins by elevated plus-maze analysis; assay type: organism-based; settings: in vivo, 0.5 h, dose 0.5-1 mg/kg
Method in brief: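 Male Wistar rats, naive to the maze, were handled for 7 days. Compound at 0.5 or 1 mg/kg ip in saline/DMSO (0.2%). 30 min after dosing, each rat was placed in the maze centre facing an open arm, and open-arm entries and % time in open arms were scored over 5 min. No retesting; 8 animals.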

[5] = biological target: T2, Glucagon-like peptide 1 receptor (Rattus norvegicus) (UniProt P32301); assay: Positive allosteric modulator activity at GLP-1R in rat INS1 beta-cells assessed potentiation of GLP-1(7-36)NH2 induced insulin secretion at 1 uM incubated for 30 mins in presence of 15 mM of glucose by ELISA; assay type: cell-based; settings: filed as positive allosteric modulator
T2 sequence (whole entry): T1 sequence (P32301 whole entry)
Method in brief: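 Rat INS-1 cells held in glucose-free medium for 1.5 h (100,000 cells/well). […] Medium was centrifuged at 4 °C and secreted insulin measured by ELISA.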

SMILES: FC(F)(F)c1ccc(-c2noc(CN3CCCC(CN4CCOCC4)C3)n2)cc1 (stereo unspecified)
- Peff [1]: Active
- Activity [2]: Non-Toxic
- EC50 [3]: 8 pM
- Activity [4]: Non-Toxic

SMILES: NC(=O)C1CCN(Cc2nc(-c3ccc(C(F)(F)F)cc3)no2)CC1
- Activity [5]: Active

SMILES: FC(F)(F)c1ccc(-c2noc(CN3CCCCC3CCc3ccccn3)n2)cc1 (stereo unspecified)
- Activity [5]: Active
